Values after ≈ are worked out from the molar mass of the structure shown. Active and inactive are the calls of the source. The rule behind the calls is not given here.
Tests used:
Pseudomonas aeruginosa [1] = experiment: Antimicrobial activity against Pseudomonas aeruginosa ATCC 15499 assessed as diameter of inhibition zone at 80 uM after 24 hrs by Kirby -Baur disc diffusion method; type: functional; conditions: ATCC 15499, 24 h, read-out: DIZ
In short: (§1)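 Kirby-Bauer disc diffusion was used. Acetone stocks (160 µM) were serially doubled down to 80, 40 and 20 µM. 4 µL of each went onto 5 mm sterile paper discs, which were dried 30 min at 50 °C. Inoculum was 1.5 × 10⁸ CFU/mL diluted to 3 × 10² CFU/mL, and 50 µL was spread on Mueller-Hinton agar. After 24 h at 37 °C the inhibition-zone diameter was measured. Ciprofloxacin served as positive control.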

Staphylococcus aureus [2] = experiment: Antimicrobial activity against Staphylococcus aureus ATCC 11632 assessed as diameter of inhibition zone at 40 uM after 24 hrs by Kirby -Baur disc diffusion method; type: functional; conditions: ATCC 11632, 24 h, read-out: DIZ; in short: as §1
HeLa = experiment: Cytotoxicity against human HeLa cells after 24 hrs by MTT assay; type: functional, cell-based
In short: (§2)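 The MTT assay seeded 5 × 10⁴ cells per well and grew them 24 h in RPMI 1640 with compound at 2.5–200 µM. Medium without cells was the blank and adriamycin the positive control. MTT was added for 4 h at 37 °C, formazan was solubilised, and absorbance was read at 570 nm. IC50 is the concentration that cuts viability 50% against untreated cells.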

Trichoderma viride [3] = experiment: Antifungal activity against Trichoderma viride MTCC 1107 assessed as zone of inhibition at 40 uM after 48 hrs by disc diffusion method; type: functional; conditions: MTCC 1107, 48 h, read-out: IZ
In short: (§3)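 Spores from 4-day potato dextrose agar cultures, suspended in sterile water at 1.5 × 10⁵ CFU/mL. 0.2 mL was spread on potato dextrose agar. 5 mm filter-paper discs soaked with test compound were laid on the lawn. Incubation was 48 h at 28 °C, then the inhibition zone was measured in mm. Fluconazole was the positive control and acetone the negative control.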

Escherichia coli [4] = experiment: Antimicrobial activity against Escherichia coli ATCC 35218 after 24 hrs by broth micro serial dilution method; type: functional; conditions: ATCC 35218, 24 h
In short: (§4)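 This was broth microdilution in autoclaved Mueller-Hinton broth. 150 µL of compound per well was serially diluted […], and 50 µL of test organism was added. Plates were incubated 24 h at 37 °C and optical density was read.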

Aspergillus flavus [5] = experiment: Antifungal activity against Aspergillus flavus MTCC 1021 after 48 hrs; type: functional; conditions: MTCC 1021, 48 h
Trichoderma viride [6] = experiment: Antifungal activity against Trichoderma viride MTCC 1107 assessed as zone of inhibition at 20 uM after 48 hrs by disc diffusion method; type: functional; conditions: MTCC 1107, 48 h, read-out: IZ; in short: as §3
Curvularia lunata [7] = experiment: Antifungal activity against Curvularia lunata MTCC 581 assessed as zone of inhibition at 40 uM after 48 hrs by disc diffusion method; type: functional; conditions: MTCC 581, 48 h, read-out: IZ; in short: as §3
Aspergillus niger [8] = experiment: Antifungal activity against Aspergillus niger MTCC 1108 assessed as zone of inhibition at 80 uM after 48 hrs by disc diffusion method; type: functional; conditions: MTCC 1108, 48 h, read-out: IZ; in short: as §3
Salmonella typhi [9] = experiment: Antimicrobial activity against Salmonella typhi ATCC 23564 assessed as diameter of inhibition zone at 40 uM after 24 hrs by Kirby -Baur disc diffusion method; type: functional, Salmonella enterica subsp. enterica serovar Typhi; conditions: Salmonella enterica, ATCC 23564, 24 h; read-out: DIZ
Trichoderma viride [10] = experiment: Antifungal activity against Trichoderma viride MTCC 1107 assessed as zone of inhibition at 80 uM after 48 hrs by disc diffusion method; type: functional; conditions: MTCC 1107, 48 h, read-out: IZ; in short: as §3
Aspergillus flavus [11] = experiment: Antifungal activity against Aspergillus flavus MTCC 1021 assessed as zone of inhibition at 40 uM after 48 hrs by disc diffusion method; type: functional; in short: as §3
Bacillus cereus [12] = experiment: Antimicrobial activity against Bacillus cereus MTCC 7350 after 24 hrs by broth micro serial dilution method; type: functional; conditions: MTCC 7350, 24 h; in short: as §4
Bacillus cereus [13] = experiment: Antimicrobial activity against Bacillus cereus MTCC 7350 assessed as diameter of inhibition zone at 40 uM after 24 hrs by Kirby -Baur disc diffusion method; type: functional; conditions: MTCC 7350, 24 h, read-out: DIZ; in short: as §1
Bacillus cereus [14] = experiment: Antimicrobial activity against Bacillus cereus MTCC 7350 assessed as diameter of inhibition zone at 80 uM after 24 hrs by Kirby -Baur disc diffusion method; type: functional; conditions: MTCC 7350, 24 h, read-out: DIZ; in short: as §1
Salmonella typhi [15] = experiment: Antimicrobial activity against Salmonella typhi ATCC 23564 assessed as diameter of inhibition zone at 20 uM after 24 hrs by Kirby -Baur disc diffusion method; type: functional, Salmonella enterica subsp. enterica serovar Typhi; conditions: Salmonella enterica, ATCC 23564, 24 h; read-out: DIZ
Mus musculus = experiment: Antiinflammatory activity in mouse assessed as inhibition of carrageenan-induced increase in paw volume at 200 mg/kg administered 1 hr prior to carrageenan challenge measured after 3 hrs relative to control; type: functional
In short: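 Mice were fasted 2 h and placed in groups of five. Controls received saline i.p. Phenylbutazone was given at 100 mg/kg i.p., curcumin at 200 mg/kg i.p., and derivatives at 200 mg/kg. After 1 h, 0.1 mL of 1% carrageenan in saline was injected subplantar into the right hind paw. Paw volume was followed by plethysmometer for 3 h, and % inhibition was calculated as (Vc − Vt)/Vc × 100.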

Bacillus cereus [16] = experiment: Antimicrobial activity against Bacillus cereus MTCC 7350 assessed as diameter of inhibition zone at 20 uM after 24 hrs by Kirby -Baur disc diffusion method; type: functional; conditions: MTCC 7350, 24 h, read-out: DIZ; in short: as §1
QG-56 = experiment: Cytotoxicity against human QG56 cells after 24 hrs by MTT assay; type: functional, cell-based; in short: as §2
Aspergillus niger [17] = experiment: Antifungal activity against Aspergillus niger MTCC 1108 after 48 hrs; type: functional; conditions: MTCC 1108, 48 h
Curvularia lunata [18] = experiment: Antifungal activity against Curvularia lunata MTCC 581 after 48 hrs; type: functional; conditions: MTCC 581, 48 h
Curvularia lunata [19] = experiment: Antifungal activity against Curvularia lunata MTCC 581 assessed as zone of inhibition at 20 uM after 48 hrs by disc diffusion method; type: functional; conditions: MTCC 581, 48 h, read-out: IZ; in short: as §3
Pseudomonas aeruginosa [20] = experiment: Antimicrobial activity against Pseudomonas aeruginosa ATCC 15499 assessed as diameter of inhibition zone at 20 uM after 24 hrs by Kirby -Baur disc diffusion method; type: functional; conditions: ATCC 15499, 24 h, read-out: DIZ; in short: as §1
Staphylococcus aureus [21] = experiment: Antimicrobial activity against Staphylococcus aureus ATCC 11632 assessed as diameter of inhibition zone at 20 uM after 24 hrs by Kirby -Baur disc diffusion method; type: functional; conditions: ATCC 11632, 24 h, read-out: DIZ; in short: as §1
Aspergillus niger [22] = experiment: Antifungal activity against Aspergillus niger MTCC 1108 assessed as zone of inhibition at 40 uM after 48 hrs by disc diffusion method; type: functional; in short: as §3
HCT-116 = experiment: Cytotoxicity against human HCT116 cells after 24 hrs by MTT assay; type: functional, cell-based; in short: as §2
Escherichia coli [23] = experiment: Antimicrobial activity against Escherichia coli ATCC 35218 assessed as diameter of inhibition zone at 80 uM after 24 hrs by Kirby -Baur disc diffusion method; type: functional; conditions: ATCC 35218, 24 h, read-out: DIZ; in short: as §1
Aspergillus niger [24] = experiment: Antifungal activity against Aspergillus niger MTCC 1108 assessed as zone of inhibition at 20 uM after 48 hrs by disc diffusion method; type: functional; in short: as §3
Curvularia lunata [25] = experiment: Antifungal activity against Curvularia lunata MTCC 581 assessed as zone of inhibition at 80 uM after 48 hrs by disc diffusion method; type: functional; conditions: MTCC 581, 48 h, read-out: IZ; in short: as §3
Salmonella typhi [26] = experiment: Antimicrobial activity against Salmonella typhi ATCC 23564 after 24 hrs by broth micro serial dilution method; type: functional, Salmonella enterica subsp. enterica serovar Typhi; conditions: Salmonella enterica, ATCC 23564, 24 h
Aspergillus flavus [27] = experiment: Antifungal activity against Aspergillus flavus MTCC 1021 assessed as zone of inhibition at 20 uM after 48 hrs by disc diffusion method; type: functional; in short: as §3
Salmonella typhi [28] = experiment: Antimicrobial activity against Salmonella typhi ATCC 23564 assessed as diameter of inhibition zone at 80 uM after 24 hrs by Kirby -Baur disc diffusion method; type: functional, Salmonella enterica subsp. enterica serovar Typhi; conditions: Salmonella enterica, ATCC 23564, 24 h; read-out: DIZ
Staphylococcus aureus [29] = experiment: Antimicrobial activity against Staphylococcus aureus ATCC 11632 after 24 hrs by broth micro serial dilution method; type: functional; conditions: ATCC 11632, 24 h; in short: as §4
Escherichia coli [30] = experiment: Antimicrobial activity against Escherichia coli ATCC 35218 assessed as diameter of inhibition zone at 40 uM after 24 hrs by Kirby -Baur disc diffusion method; type: functional; conditions: ATCC 35218, 24 h, read-out: DIZ; in short: as §1
Aspergillus flavus [31] = experiment: Antifungal activity against Aspergillus flavus MTCC 1021 assessed as zone of inhibition at 80 uM after 48 hrs by disc diffusion method; type: functional; conditions: MTCC 1021, 48 h, read-out: IZ; in short: as §3
Trichoderma viride [32] = experiment: Antifungal activity against Trichoderma viride MTCC 1107 after 48 hrs; type: functional; conditions: MTCC 1107, 48 h
HepG2 = experiment: Cytotoxicity against human HepG2 cells after 24 hrs by MTT assay; type: functional, cell-based; in short: as §2
Pseudomonas aeruginosa [33] = experiment: Antimicrobial activity against Pseudomonas aeruginosa ATCC 15499 assessed as diameter of inhibition zone at 40 uM after 24 hrs by Kirby -Baur disc diffusion method; type: functional; conditions: ATCC 15499, 24 h, read-out: DIZ; in short: as §1
Staphylococcus aureus [34] = experiment: Antimicrobial activity against Staphylococcus aureus ATCC 11632 assessed as diameter of inhibition zone at 80 uM after 24 hrs by Kirby -Baur disc diffusion method; type: functional; conditions: ATCC 11632, 24 h, read-out: DIZ; in short: as §1
Pseudomonas aeruginosa [35] = experiment: Antimicrobial activity against Pseudomonas aeruginosa ATCC 15499 after 24 hrs by broth micro serial dilution method; type: functional; conditions: ATCC 15499, 24 h; in short: as §4
Escherichia coli [36] = experiment: Antimicrobial activity against Escherichia coli ATCC 35218 assessed as diameter of inhibition zone at 20 uM after 24 hrs by Kirby -Baur disc diffusion method; type: functional; conditions: ATCC 35218, 24 h, read-out: DIZ; in short: as §1

COc1cc(/C=C/C(CC(/C=C/c2ccc(O)c(OC)c2)=N/c2ccc(S(=O)(=O)Nc3cc(C)on3)cc2)=N\c2ccc(S(=O)(=O)Nc3cc(C)on3)cc2)ccc1O
zone of inhibition at 80 µM (Pseudomonas aeruginosa [1]): 26 mm
zone of inhibition at 40 µM (Staphylococcus aureus [2]): 21 mm
IC50 (HeLa): 100 µM
zone of inhibition at 40 µM (Trichoderma viride [3]): 11 mm
MIC (Escherichia coli [4]): 20 µM (≈ 16.8 µg/mL)
MIC (Aspergillus flavus [5]): > 80 µM
zone of inhibition at 20 µM (Trichoderma viride [6]): 9 mm
zone of inhibition at 40 µM (Curvularia lunata [7]): 10 mm
zone of inhibition at 80 µM (Aspergillus niger [8]): 10 mm
zone of inhibition at 40 µM (Salmonella typhi [9]): 26 mm
zone of inhibition at 80 µM (Trichoderma viride [10]): 13 mm
inhibition zone (IZ) (Aspergillus flavus [11]): inactive
MIC (Bacillus cereus [12]): 40 µM (≈ 33.6 µg/mL)
zone of inhibition at 40 µM (Bacillus cereus [13]): 16 mm
zone of inhibition at 80 µM (Bacillus cereus [14]): 21 mm
zone of inhibition at 20 µM (Salmonella typhi [15]): 18 mm
inhibition in vivo at 200 mg/kg (Mus musculus): 8%
zone of inhibition at 20 µM (Bacillus cereus [16]): 11 mm
IC50 (QG-56): 100 µM
MIC (Aspergillus niger [17]): > 80 µM
MIC (Curvularia lunata [18]): 40 µM (≈ 33.6 µg/mL)
zone of inhibition at 20 µM (Curvularia lunata [19]): 9 mm
zone of inhibition at 20 µM (Pseudomonas aeruginosa [20]): 16 mm
zone of inhibition at 20 µM (Staphylococcus aureus [21]): 17 mm
inhibition zone (IZ) (Aspergillus niger [22]): inactive
IC50 (HCT-116): 100 µM
zone of inhibition at 80 µM (Escherichia coli [23]): 23 mm
inhibition zone (IZ) (Aspergillus niger [24]): inactive
zone of inhibition at 80 µM (Curvularia lunata [25]): 11 mm
MIC (Salmonella typhi [26]): 40 µM (≈ 33.6 µg/mL)
inhibition zone (IZ) (Aspergillus flavus [27]): inactive
zone of inhibition at 80 µM (Salmonella typhi [28]): 29 mm
MIC (Staphylococcus aureus [29]): 40 µM (≈ 33.6 µg/mL)
zone of inhibition at 40 µM (Escherichia coli [30]): 21 mm
zone of inhibition at 80 µM (Aspergillus flavus [31]): 9 mm
MIC (Trichoderma viride [32]): 40 µM (≈ 33.6 µg/mL)
IC50 (HepG2): 100 µM
zone of inhibition at 40 µM (Pseudomonas aeruginosa [33]): 21 mm
zone of inhibition at 80 µM (Staphylococcus aureus [34]): 24 mm
MIC (Pseudomonas aeruginosa [35]): 40 µM (≈ 33.6 µg/mL)
zone of inhibition at 20 µM (Escherichia coli [36]): 18 mm
